An excerpt weighted towards active compounds, which were near 2.1% of everything screened.
eIF4H FP inh: inhibitors of RNA binding by human eIF4H. 0.94% of 290,000 active. inhibition, % at 35 µM. eIF4H fluorescence polarization binding assay. Q15056;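 further: calls also rest on retests at 20 µM and on dose response follow-up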
EBNA-1 inhibitor: blocks EBNA-1 binding to DNA | EBNA-1 DNA binding, fluorescence polarization | inhibition, % at 14.8 µM | 0.34% of 300,000 active | AID 1950; in the data active means inhibition above about 28%
PABP1 MLLE inh: inhibitors of microRNA-mediated deadenylation, human PABP1 MLLE binding. P11940. GST-MLLE / FITC-PAM2 fluorescence polarization. inhibition, % at 20 µM. 0.36% of 360,000 active; in the data active means inhibition above about 35%, passing the limit was not always enough;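 further: plate controls were DMSO wells with GST-MLLE for no effect and wells lacking GST-MLLE protein for full effect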
PABP FP inh: PABP-poly(A) binding inhibition. PABP-poly(A) RNA binding, fluorescence polarization. inhibition, % at 35 µM. 1% of 290,000 active. AID 2014;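 further: calls also rest on retests at 20 µM and on dose response follow-up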
ZTA counter: ZTA (EBV) inhibition in EBNA-1 counter-screen | ZTA-DNA binding, fluorescence polarization | inhibition, % at 11 µM | 0.15% of 320,000 active; in the data active means inhibition above about 33%
Target sequence (P03206 whole entry, looked up): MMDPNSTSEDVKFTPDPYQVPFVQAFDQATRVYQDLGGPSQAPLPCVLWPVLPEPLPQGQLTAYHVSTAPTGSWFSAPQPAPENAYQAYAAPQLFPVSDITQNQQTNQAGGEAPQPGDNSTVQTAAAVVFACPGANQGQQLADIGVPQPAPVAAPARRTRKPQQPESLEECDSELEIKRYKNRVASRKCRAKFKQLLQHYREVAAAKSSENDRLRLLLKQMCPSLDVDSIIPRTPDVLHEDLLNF
HCV NS3 hel inh: HCV NS3 helicase inhibition; inhibition, % at 10.9 µM; NS3 helicase DNA unwinding, Cy5 molecular beacon fluorescence; 0.56% of 290,000 active;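 active means inhibition above the mean of all tested compounds plus 3 SD, set per campaign, cut at about 35% in these data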;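 further: 0% = DMSO wells and 100% = thioflavine S control wells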
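System: Hepatitis C virus NS3 helicase domain fragment enzyme | Reagent: Annealed dual-labelled DNA beacon duplex, ATP-started | Compound dosing: 10.9 µM single point, 0.8% DMSO | Incubation: 1 h reaction at 25 °C, ATP-initiated | Technique: Cy5 fluorescence | Evaluation: Percent inhibition from t60/t0 fluorescence ratio | Benchmarks: Low DMSO, high thioflavine S at 110 µM | Replication: Singlicate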
EBNA-1 inh conf: EBNA-1 (EBV) inhibition, confirmation; Recombinant EBNA-1 DBD, Cy5-DNA fluorescence polarization; 35% of 830 active; AID 2292; inhibition, % at 14.8 µM; shares compounds with EBNA-1 inhibitor;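 active means mean inhibition across replicates above a set limit taken from the earlier primary screen, cut at about 28% in these data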;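 further: plate controls were EBNA-1 protein with DMSO for no effect and wells lacking EBNA-1 for full effect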
ZTA DNA inh trip: counter-screen for EBNA-1 inhibitors: Epstein-Barr virus ZTA inhibitors, triplicate. shares compounds with EBNA-1 inhibitor. Zta-ZRE DNA binding, Cy5 fluorescence polarization. inhibition, % at 11.1 µM. 830 tested, under 10 active. AID 2328;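 active means mean inhibition over triplicates above a set limit taken from the primary EBNA-1 screen, cut at about 37% in these data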;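 further: purified full length Zta protein with Cy5 labeled ZRE DNA probe; 0% = Zta with DMSO and 100% = wells lacking Zta protein; inhibitors lower polarization by freeing the labeled DNA probe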
An asterisk follows results filed as active; u = inconclusive; x = no result shown. Unless noted, how the calls were made is not given here.

SMILES	eIF4H FP inh	EBNA-1 inhibitor	PABP1 MLLE inh	PABP FP inh	ZTA counter	HCV NS3 hel inh	EBNA-1 inh conf	ZTA DNA inh trip
Cc1cccc(NC(=O)c2c(O)c3cccc4c3n(c2=O)CC4)c1	x	x	x	x	x	2	x	x
Cc1ccc(S(=O)(=O)NCc2ccc(C(=O)NCCc3ccc(S(N)(=O)=O)cc3)cc2)cc1	-3	-18	2	1	-18	-12	x	x
CCOc1ccc(NC(=O)c2cccc(NC(=O)c3ccccc3)c2)cc1	-1	46*	-8	-9	0	-14	37*	-3
Cc1ccc(C(=O)N/C(=C\c2ccc(C)o2)C(=O)O)cc1	6	-8	-2	2	6	-5	x	x
N#Cc1nc(COc2ccccc2Cl)oc1NCc1ccco1	9	-9	-5	-2	-2	2	x	x
COc1ccc(-c2cc(CCCC(=O)NCCc3ccc(OC)cc3OC)no2)cc1	-3	36*	-8	-9	1	-5	46*	13
CC[C@@]1(c2ccccc2C)C(=O)N(C(=O)OC)N1C(=O)OC	2	-4	24	-2	-9	-4	x	x
COc1ccc(OC)c(S(=O)(=O)N2CCC(C(=O)Nc3cccc(C(F)(F)F)c3)CC2)c1	-5	-2	5	-2	-2	-14	x	x
CC(=O)/C(=N\Nc1cccc(Cl)c1)Sc1nnc(-c2ccccc2)n1-c1ccccc1	6	33*	-124	7	9	-16	16	-7
COCCOC(=O)c1c(NC(=O)COC(=O)Cc2cccc(OC)c2)sc(C(N)=O)c1C	-2	39*	-7	11	-7	-2	98*	8
Cc1ccnc(NS(=O)(=O)c2ccc(NC(=O)c3cc(-c4ccc(Br)cc4)nc4ccccc34)cc2)n1	5	32*	-7	9	19	6	0	-6
COc1ccc(Cc2c(Cl)ncnc2Cl)cc1	-7	33*	-6	1	12	-12	-9	-11
CCc1cc(=O)oc2c3c(cc(OCC(=O)NCCCC(=O)O)c12)OC(C)(C)CC3	3	-1	-4	7	13	-6	x	x
CC1=C([N+](=O)[O-])C(c2cccc(Br)c2)C2=C(N1)c1ccccc1C2=O (configuration not stated)	0	4	-21	0	17	-1	x	x
Cc1ccc2nc(-c3ccc(NC(=O)C(C)N4C(=O)c5ccccc5C4=O)cc3)sc2c1 (configuration not stated)	-6	33*	-12	-4	-5	-12	10	16
CCOC(=O)N1CCC(NS(=O)(=O)c2ccc(C)cc2)CC1	3	0	8	-11	10	11	x	x
C=C(C)COc1ccc2c(c1)CCC1C2CCC2(C)C(=O)C(=NO)CC12 (configuration not stated)	x	x	5	x	x	x	x	x
CCC(=O)Nc1ccc(Cl)c(NC(=S)NC(=O)COc2ccc(Cl)cc2)c1	-3	58*	15	6	1	0	8	17
Cn1c(=O)n(C)c2cc(/C=C3/NC(=O)N(Cc4ccccc4)C3=O)ccc21	5	134*	-8	6	-7	1	113*	1
CCCc1nc2sc3ccccc3c(=O)c2c(=O)n1Cc1ccccc1	x	x	11	x	x	x	x	x
O=C(Nc1cc(Cl)cc(Cl)c1)c1ccc(Cn2c(=O)[nH]c3ccsc3c2=O)cc1	6	36*	-9	-1	-2	-2	29*	-5
COC(=O)C1=C(C)NC2=C(C(=O)c3ccccc32)C1c1cccc(OC)c1 (configuration not stated)	-8	28*	0	-2	-5	-2	38*	4
COC(=O)c1ccc2c(=O)n(CCCCCC(=O)NCc3ccc4c(c3)OCO4)c(=O)[nH]c2c1	-22	63*	-4	-34	0	-8	24	-14
COc1cccc(NC(=O)/C=C/c2ccco2)c1	-3	6	-9	-18	6	4	x	x
COc1ccc(N2CC(O)=C(c3nc4ccccc4s3)C2=N)cc1	2	53*	3	5	-9	0	77*	7
SMILES	eIF4H FP inh	EBNA-1 inhibitor	PABP1 MLLE inh	PABP FP inh	ZTA counter	HCV NS3 hel inh	EBNA-1 inh conf	ZTA DNA inh trip
CC(Oc1ccc(F)cc1)C(=O)Nc1sc2c(c1C(=O)NCc1cccnc1)CCCC2 (configuration not stated)	-6	11	-10	-9	1	-24	x	x
O=C(NNC(=O)C1CCN(Cc2ccc(Cl)c(Cl)c2)CC1)c1cccs1	-4	-4	6	6	6	6	x	x
O=C(Nc1ccc2c(c1)CCC2)c1cc(=O)[nH]c2ccccc12	7	51*	8	7	11	8	29*	-16
Cc1ccccc1Nc1n[nH]c(=S)s1	x	x	24	x	x	x	x	x
Cc1ccc(-c2csc(/C=C3/SC(C)C(=O)N3CC(=O)Nc3ccccc3F)n2)cc1 (configuration not stated)	x	x	-9	x	x	x	x	x
O=c1[nH]cnc(O)c1C1C=CC=CC=C1	x	x	6	x	x	x	x	x
CSc1ccccc1NC(=O)Cn1nnc(-c2ccc(S(C)(=O)=O)cc2)n1	-1	41*	-5	8	-1	-1	53*	2
O=C(CN(Cc1ccco1)C(=O)c1cccc(Cl)c1)Nc1c(Cl)cc(Cl)cc1Cl	-6	-1	-2	-15	10	2	x	x
O=C(CSc1nnc2c3c4c(sc3ncn12)CCCC4)NCc1ccco1	-2	32*	3	0	2	3	-1	0
Cc1cc(O)c(/C=N/c2ccccn2)c(=O)o1	89	-10	1	115	-9	-2	x	x
CC(=O)c1cccc(NC(=O)c2ccc(-c3ccccc3[N+](=O)[O-])o2)c1	-10	36*	-1	1	8	-2	4	17
Cc1cc(NC(=O)CSc2nc(-c3ccc(F)cc3)cs2)no1	-6	44*	-4	-2	-3	2	13	4
O=C(CSc1nnc(CNC(=O)c2ccccc2F)o1)Nc1ccc2c(c1)OCO2	5	3	24	-8	-17	-12	x	x
COC(=O)CNC(=O)CNC(=O)c1nn(-c2ccc(OC)c(Cl)c2)c(=O)c2ccccc12	-12	-11	-1	-13	-2	4	x	x
COc1ccc2cc(C(c3nnnn3C(C)(C)C)N3CCc4ccccc4C3)c(=O)[nH]c2c1 (configuration not stated)	-4	3	x	3	8	28	x	x
Nc1nnnn1/N=C/c1cc(Cl)cc(Cl)c1O	u	-17	122	u	-18	6	x	x
